Residue numbers refer to the chain shown, from its start.
Key:
Details in all cases: stereoisomer not certain
[1] = biological target: T1, OR6C65 (Homo sapiens) (UniProt A6NJZ3)
T1 sequence (whole entry): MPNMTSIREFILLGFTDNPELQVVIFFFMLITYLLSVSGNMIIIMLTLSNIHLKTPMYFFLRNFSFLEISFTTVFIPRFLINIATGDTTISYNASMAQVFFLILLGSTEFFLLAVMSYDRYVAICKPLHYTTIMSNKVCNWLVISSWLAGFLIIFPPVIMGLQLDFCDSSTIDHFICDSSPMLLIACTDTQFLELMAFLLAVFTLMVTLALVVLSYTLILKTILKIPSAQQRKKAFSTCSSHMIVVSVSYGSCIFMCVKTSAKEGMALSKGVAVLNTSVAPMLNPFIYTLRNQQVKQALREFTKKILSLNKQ
How it was run: (§1)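 Values were gathered from published papers (main text and supplementary material), with extra details requested from the original authors when needed, and checked for typos and inconsistencies. Each receptor–molecule pair is called responsive (active) if the original authors judged the measured signal statistically different from baseline, and non-responsive (inactive) otherwise. Assay methods varied by source, often transient mammalian cell-line luciferase assays. Recorded details include cell line, G-protein, co-transfected protein and tags.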

[2] = biological target: T2, OR6C68 (Homo sapiens) (UniProt A6NDL8)
T2 sequence (whole entry): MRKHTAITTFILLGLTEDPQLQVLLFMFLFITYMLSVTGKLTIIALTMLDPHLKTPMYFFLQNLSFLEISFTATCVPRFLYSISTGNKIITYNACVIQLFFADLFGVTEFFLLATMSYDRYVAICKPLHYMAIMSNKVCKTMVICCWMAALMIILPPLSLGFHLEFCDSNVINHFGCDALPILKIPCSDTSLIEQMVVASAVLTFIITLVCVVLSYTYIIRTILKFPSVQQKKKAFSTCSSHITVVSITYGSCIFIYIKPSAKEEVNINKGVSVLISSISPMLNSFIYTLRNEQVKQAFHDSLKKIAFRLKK
How it was run: as §1

[3] = biological target: T3, OR6C70 (Homo sapiens) (UniProt A6NIJ9)
T3 sequence (whole entry): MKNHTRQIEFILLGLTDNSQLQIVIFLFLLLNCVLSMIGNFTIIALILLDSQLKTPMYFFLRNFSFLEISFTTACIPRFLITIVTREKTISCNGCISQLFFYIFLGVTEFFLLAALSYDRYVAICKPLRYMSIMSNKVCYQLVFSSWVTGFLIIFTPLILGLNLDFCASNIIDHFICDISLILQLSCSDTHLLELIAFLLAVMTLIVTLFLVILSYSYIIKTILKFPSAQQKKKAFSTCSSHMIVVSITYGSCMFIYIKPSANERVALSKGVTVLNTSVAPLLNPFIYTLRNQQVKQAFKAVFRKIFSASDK
How it was run: as §1

[4] = biological target: T4, OR6C74 (Homo sapiens) (UniProt A6NCV1)
T4 sequence (whole entry): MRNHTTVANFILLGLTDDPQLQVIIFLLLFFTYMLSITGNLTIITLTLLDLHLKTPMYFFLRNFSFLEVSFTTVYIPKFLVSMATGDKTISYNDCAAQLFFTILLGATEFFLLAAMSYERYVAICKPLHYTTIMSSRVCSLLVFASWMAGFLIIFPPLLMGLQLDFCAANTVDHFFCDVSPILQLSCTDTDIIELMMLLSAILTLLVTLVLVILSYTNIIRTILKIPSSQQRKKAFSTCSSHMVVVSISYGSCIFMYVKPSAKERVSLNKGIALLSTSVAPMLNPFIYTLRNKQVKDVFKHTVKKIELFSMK
How it was run: as §1

[5] = biological target: T5, OR6C75 (Homo sapiens) (UniProt A6NL08)
T5 sequence (whole entry): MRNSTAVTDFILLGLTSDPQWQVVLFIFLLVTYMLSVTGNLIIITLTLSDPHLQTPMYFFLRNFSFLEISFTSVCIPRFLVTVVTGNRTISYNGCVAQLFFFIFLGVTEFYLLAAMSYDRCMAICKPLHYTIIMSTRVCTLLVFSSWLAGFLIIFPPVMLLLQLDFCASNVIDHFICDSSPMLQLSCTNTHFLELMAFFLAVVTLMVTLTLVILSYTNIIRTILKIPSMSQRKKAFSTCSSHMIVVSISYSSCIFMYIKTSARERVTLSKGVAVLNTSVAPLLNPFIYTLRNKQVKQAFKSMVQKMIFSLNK
How it was run: as §1

[6] = biological target: T6, OR6C76 (Homo sapiens) (UniProt A6NM76)
T6 sequence (whole entry): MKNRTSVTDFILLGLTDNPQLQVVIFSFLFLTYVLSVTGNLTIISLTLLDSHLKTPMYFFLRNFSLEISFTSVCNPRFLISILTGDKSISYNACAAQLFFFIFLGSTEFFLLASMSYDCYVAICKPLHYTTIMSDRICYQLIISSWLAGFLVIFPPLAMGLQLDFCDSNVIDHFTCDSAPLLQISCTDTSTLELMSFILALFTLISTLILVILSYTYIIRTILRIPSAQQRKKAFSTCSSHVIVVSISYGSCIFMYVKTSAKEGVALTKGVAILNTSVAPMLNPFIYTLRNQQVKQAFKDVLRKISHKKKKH
How it was run: as §1

[7] = biological target: T7, OR6F1 (Homo sapiens) (UniProt Q8NGZ6)
T7 sequence (whole entry): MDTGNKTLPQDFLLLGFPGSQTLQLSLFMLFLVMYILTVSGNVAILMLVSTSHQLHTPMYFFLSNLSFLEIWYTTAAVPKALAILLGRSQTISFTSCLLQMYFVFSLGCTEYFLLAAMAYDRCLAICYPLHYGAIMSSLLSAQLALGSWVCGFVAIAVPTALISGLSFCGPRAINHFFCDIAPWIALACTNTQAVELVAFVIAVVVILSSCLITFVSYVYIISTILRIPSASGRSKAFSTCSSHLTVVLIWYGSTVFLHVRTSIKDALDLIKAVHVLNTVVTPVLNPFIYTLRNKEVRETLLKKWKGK
How it was run: as §1

[8] = biological target: T8, OR6J1 (Homo sapiens) (UniProt Q8NGC5)
T8 sequence (whole entry): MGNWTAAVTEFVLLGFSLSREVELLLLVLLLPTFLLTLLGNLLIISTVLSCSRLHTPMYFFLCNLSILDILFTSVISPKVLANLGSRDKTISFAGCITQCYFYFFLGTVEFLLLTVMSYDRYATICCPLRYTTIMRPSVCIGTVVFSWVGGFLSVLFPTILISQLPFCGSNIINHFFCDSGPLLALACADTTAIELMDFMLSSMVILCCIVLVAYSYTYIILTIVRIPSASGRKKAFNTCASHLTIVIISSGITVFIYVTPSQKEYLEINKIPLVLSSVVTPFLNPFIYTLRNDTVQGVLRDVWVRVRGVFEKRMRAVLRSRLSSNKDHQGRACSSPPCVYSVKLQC
How it was run: as §1

[9] = biological target: T9, OR6K2 (Homo sapiens) (UniProt Q8NGY2)
T9 sequence (whole entry): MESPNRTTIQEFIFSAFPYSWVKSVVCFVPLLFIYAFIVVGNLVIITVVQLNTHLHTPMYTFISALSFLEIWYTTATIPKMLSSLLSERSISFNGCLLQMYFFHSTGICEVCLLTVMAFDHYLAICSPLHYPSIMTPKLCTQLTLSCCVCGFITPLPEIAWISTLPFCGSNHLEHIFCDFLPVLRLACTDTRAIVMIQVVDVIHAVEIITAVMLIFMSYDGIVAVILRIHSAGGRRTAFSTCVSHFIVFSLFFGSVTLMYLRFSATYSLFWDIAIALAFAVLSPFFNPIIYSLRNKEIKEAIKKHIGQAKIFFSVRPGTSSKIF
How it was run: as §1

[10] = system: T10, OR6K3
T10 sequence (whole entry): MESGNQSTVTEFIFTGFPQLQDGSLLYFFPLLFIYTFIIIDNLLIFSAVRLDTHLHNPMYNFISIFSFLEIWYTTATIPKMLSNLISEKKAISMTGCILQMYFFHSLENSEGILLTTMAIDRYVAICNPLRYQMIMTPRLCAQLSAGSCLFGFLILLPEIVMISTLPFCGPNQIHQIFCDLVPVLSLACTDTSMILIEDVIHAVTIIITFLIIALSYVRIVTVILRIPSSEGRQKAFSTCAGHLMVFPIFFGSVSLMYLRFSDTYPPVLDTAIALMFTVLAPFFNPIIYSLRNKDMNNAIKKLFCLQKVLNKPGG
How it was run: as §1

[11] = biological target: T11, OR6K6 (Homo sapiens) (UniProt Q8NGW6)
T11 sequence (whole entry): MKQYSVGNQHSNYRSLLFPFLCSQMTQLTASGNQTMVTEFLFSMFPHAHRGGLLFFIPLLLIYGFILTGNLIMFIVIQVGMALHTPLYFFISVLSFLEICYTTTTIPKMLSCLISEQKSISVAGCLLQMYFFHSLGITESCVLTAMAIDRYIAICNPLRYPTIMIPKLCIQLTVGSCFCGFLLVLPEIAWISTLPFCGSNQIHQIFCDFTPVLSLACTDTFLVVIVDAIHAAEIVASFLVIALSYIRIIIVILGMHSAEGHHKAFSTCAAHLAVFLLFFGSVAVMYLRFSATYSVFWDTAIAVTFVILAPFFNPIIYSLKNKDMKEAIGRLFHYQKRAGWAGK
How it was run: as §1

[12] = biological target: T12, OR6M1 (Homo sapiens) (UniProt Q8NGM8)
T12 sequence (whole entry): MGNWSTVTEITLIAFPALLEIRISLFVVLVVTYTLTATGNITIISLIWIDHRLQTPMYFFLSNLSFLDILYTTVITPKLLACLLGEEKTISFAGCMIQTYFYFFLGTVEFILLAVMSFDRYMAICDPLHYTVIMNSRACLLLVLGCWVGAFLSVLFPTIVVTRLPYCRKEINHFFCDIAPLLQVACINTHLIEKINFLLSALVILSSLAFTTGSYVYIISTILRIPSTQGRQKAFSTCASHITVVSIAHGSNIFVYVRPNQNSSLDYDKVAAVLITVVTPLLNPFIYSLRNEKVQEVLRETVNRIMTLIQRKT
How it was run: as §1

[13] = system: T13, OR6M1 R224C
T13 sequence (whole entry): T12 sequence (whole entry) with R224C
How it was run: as §1

[14] = system: T14, OR6M1 T276K
T14 sequence (whole entry): T12 sequence (whole entry) with T276K
How it was run: as §1

[15] = biological target: T15, OR6N1 (Homo sapiens) (UniProt Q8NGY5)
T15 sequence (whole entry): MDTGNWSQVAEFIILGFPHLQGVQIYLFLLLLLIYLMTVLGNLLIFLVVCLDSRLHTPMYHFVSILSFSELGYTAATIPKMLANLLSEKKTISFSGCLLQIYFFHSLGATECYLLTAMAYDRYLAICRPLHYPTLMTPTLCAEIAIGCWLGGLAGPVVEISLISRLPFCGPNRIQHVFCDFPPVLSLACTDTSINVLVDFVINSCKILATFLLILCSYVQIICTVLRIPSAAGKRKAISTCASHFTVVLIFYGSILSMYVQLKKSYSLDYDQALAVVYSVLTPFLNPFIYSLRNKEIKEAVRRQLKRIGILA
How it was run: as §1

[16] = biological target: T16, OR6N2 (Homo sapiens) (UniProt Q8NGY6)
T16 sequence (whole entry): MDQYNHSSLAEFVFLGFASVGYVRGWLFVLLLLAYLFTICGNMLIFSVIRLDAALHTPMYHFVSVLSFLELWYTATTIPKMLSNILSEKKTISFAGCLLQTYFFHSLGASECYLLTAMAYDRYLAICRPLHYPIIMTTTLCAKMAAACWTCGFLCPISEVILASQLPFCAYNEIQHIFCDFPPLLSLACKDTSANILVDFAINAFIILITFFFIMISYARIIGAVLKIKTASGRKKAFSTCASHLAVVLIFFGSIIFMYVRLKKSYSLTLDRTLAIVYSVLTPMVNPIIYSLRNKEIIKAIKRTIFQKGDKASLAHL
How it was run: as §1

[17] = biological target: T17, OR6P1 (Homo sapiens) (UniProt Q8NGX9)
T17 sequence (whole entry): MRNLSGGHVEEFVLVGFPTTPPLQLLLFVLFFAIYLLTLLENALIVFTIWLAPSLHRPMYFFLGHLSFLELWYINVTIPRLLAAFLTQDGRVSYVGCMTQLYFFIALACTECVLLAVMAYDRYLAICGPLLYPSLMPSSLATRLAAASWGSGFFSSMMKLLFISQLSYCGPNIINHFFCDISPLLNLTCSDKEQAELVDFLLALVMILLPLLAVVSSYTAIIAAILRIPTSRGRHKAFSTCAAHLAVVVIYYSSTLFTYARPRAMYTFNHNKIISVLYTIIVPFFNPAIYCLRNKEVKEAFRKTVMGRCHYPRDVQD
How it was run: as §1

[18] = biological target: T18, OR6Q1 (Homo sapiens) (UniProt Q8NGQ2)
T18 sequence (whole entry): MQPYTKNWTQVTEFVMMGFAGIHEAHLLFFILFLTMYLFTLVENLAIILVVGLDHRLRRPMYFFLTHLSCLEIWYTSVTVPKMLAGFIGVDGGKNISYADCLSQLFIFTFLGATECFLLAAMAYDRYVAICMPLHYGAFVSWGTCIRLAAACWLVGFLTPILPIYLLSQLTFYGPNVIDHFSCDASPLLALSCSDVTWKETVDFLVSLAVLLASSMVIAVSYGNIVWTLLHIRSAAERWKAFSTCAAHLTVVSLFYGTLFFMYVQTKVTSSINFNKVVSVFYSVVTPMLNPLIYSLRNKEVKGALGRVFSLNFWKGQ
How it was run: as §1

Measured: odorant receptor agonist call

CCC1OC(=O)C(O)=C1C (stereo unspecified)
inactive: all assays above

CCCC(S)CCOC(C)=O (stereo unspecified)
inactive: all assays above

Source: the M2OR odorant receptor database
